From article PMC3215888 (Cancer Chemotherapy and Pharmacology, 2011)
Where two headings read alike, the source gives them in different places.

Assays:
[1] = Toxicity; format: in vivo, mice; settings: solid tumor study at the MTD
Outline: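 Deaths counted in control and treated arms of the xenograft efficacy studies (10 mice per solid tumor group, 8 per ALL group). A group would be excluded from analysis if mortality exceeded 25%.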

[2] = tested on: SK-N-AS Neuroblastoma xenograft; format: in vivo, mice; settings: 20.8 mg/kg
Outline: (§1)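 Female CB17 scid mice bearing subcutaneous tumors, 10 per group. Dosed by oral gavage twice daily, 5 days weekly for 6 weeks, at 20.8, 10.4, 5.2 or 2.6 mg/kg, in 10% 2-hydroxypropyl-β-cyclodextrin/1% sodium bicarbonate. Event = quadrupled tumor volume; EFS by Kaplan–Meier, exact log-rank test. Per-mouse scores PD/SD/PR (≥50% regression)/CR (<0.10 cm3)/MCR; group median reported. PR, CR and MCR count as objective responses.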

[3] = tested on: Aurora kinase A; settings: cited from earlier work
[4] = tested on: OS-1 Osteosarcoma xenograft; format: in vivo, mice
Outline: as §1

[5] = tested on: ALL xenograft models; experiment: Objective responses across the ALL xenograft panel; format: in vivo, mice
Outline: (§2)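 Female NOD/scid mice inoculated intravenously with leukemia cells, 8 per group. Test compound suspended in 10% 2-hydroxypropyl-β-cyclodextrin/1% sodium bicarbonate in water. Given by oral gavage twice daily, 5 days weekly for 3 weeks, at 20.8, 10.4, 5.2 or 2.6 mg/kg. Blood %hCD45 of leukocytes tracked; event = hCD45 reaching 25%. EFS by Kaplan–Meier, exact log-rank vs controls. Median group response from individual scores.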

[6] = tested on: SMS-LHN neuroblastoma cell line; experiment: DIMSCAN in vitro testing, 96 h; format: cell-based; settings: for IC50: Neuroblastoma cell, 96 h
Outline: (§3)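 Neuroblastoma and Ewing sarcoma lines, STR-verified and maintained as in the originators' reports. Exposed for 96 h to test compound (DMSO stock diluted in medium) at 1 nM–10 μM. Viable cells quantified by fluorescein diacetate fluorescence with DIMSCAN digital image microscopy. Absolute IC50 = concentration giving 50% growth inhibition vs controls. Relative IC50 = concentration giving 50% of the maximum inhibitory effect.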

[7] = tested on: Ewing sarcoma cell lines; experiment: DIMSCAN in vitro testing, 96 h, Ewing panel; format: cell-based
Outline: as §3

[8] = tested on: SMS-KAN neuroblastoma cell line; experiment: DIMSCAN in vitro testing, 96 h; format: cell-based
[9] = tested on: NB-EBc1 neuroblastoma cell line; experiment: DIMSCAN in vitro testing, 96 h; format: cell-based; settings: for IC50: Neuroblastoma cell, 96 h
Outline: as §3

[10] = tested on: Aurora kinase A mutation (T217D); settings: cited from earlier work
[11] = tested on: NB-1771 tumor xenograft; experiment: Pharmacodynamics: mitotic index; format: in vivo, mice; settings: single 20.8 mg/kg
Outline: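 Single oral 20.8 mg/kg dose to mice bearing NB-1771 tumors. Tumors taken at 0, 2, 6, 8, 12 and 24 h (3 mice per time), formalin-fixed, paraffin-embedded. 5 μm sections immunofluorescently stained for MPM2 (1:100) and phospho-Ser10 histone H3 (1:25), 60 min at room temperature, DAPI counterstain. Five 40× images per slide; mitotic index = % cells positive for either marker; mean ± SD.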

[12] = tested on: ALL-19 ALL B-precursor xenograft; experiment: ALL xenograft; format: in vivo, mice
Outline: as §2

[13] = tested on: CHLA-90 neuroblastoma cell line; experiment: DIMSCAN in vitro testing, 96 h; format: cell-based; settings: for IC50: Neuroblastoma cell, 96 h
Outline: as §3

[14] = patients, 50 mg BID for 7 days; cited from earlier work
[15] = tested on: CHLA-140 neuroblastoma cell line; experiment: DIMSCAN in vitro testing, 96 h; format: cell-based; settings: for IC50: Neuroblastoma cell, 96 h
Outline: as §3

[16] = tested on: solid tumor xenograft models; experiment: Objective responses across the solid tumor xenograft panel; format: in vivo, mice; settings: MTD 20.8 mg/kg
Outline: as §1

[17] = tested on: CHLA-10 Ewing sarcoma cell line; experiment: DIMSCAN in vitro testing, 96 h; format: cell-based; settings: for IC50: 96 h
Outline: as §3

In the case of COc1cc(Nc2ncc3c(n2)-c2ccc(Cl)cc2C(c2c(F)cccc2OC)=NC3)ccc1C(=O)O [MLN8237], the “mice that died in the MLN8237 treatment arms” value [1] is reported as 5 of 90, the “mice that died in the MLN8237 treatment arms, percent” value [1] is reported as 5.6% and the “EFS T/C” value [2] is reported as 1.4. For the same compound, the EFS activity [2] was “Low”, the “Estimate of median time to event” value [2] was 7.6 days and the Median group response [2] was “PD1 (if the TGD value ≤1.5, that mouse was considered PD1)”. The Response activity [2] was “Low”, the “Tumor volume T/C” value [2] was 0.71 and the “Median RTV/hCD45 at end of study” value ([2]; RTV) was greater than 4. For the same compound, the “specificity for Aurora kinase A inhibition versus Aurora kinase B” value [3] was 200 fold, the “EFS T/C” value ([4]; 2.6 mg/kg) was greater than 1.5 and the Median group response ([4]; 2.6 mg/kg) was “PD2 (if the TGD value >1.5, the mouse was considered PD2)”. The Response activity ([4]; 2.6 mg/kg) was “Int”, the “Tumor volume T/C” value ([4]; 2.6 mg/kg) was 0.75 and the “Median RTV/hCD45 at end of study” value ([4]; 2.6 mg/kg) was 3.5. The “EFS T/C” value ([4]; 5.2 mg/kg) was greater than 1.5, the Median group response ([4]; 5.2 mg/kg) was “PD2 (if the TGD value >1.5, the mouse was considered PD2)” and the Response activity ([4]; 5.2 mg/kg) was “Int”. For the same compound, the “Tumor volume T/C” value ([4]; 5.2 mg/kg) was 0.70, the “Median RTV/hCD45 at end of study” value ([4]; 5.2 mg/kg) was 3.4 and the “EFS T/C” value ([4]; 10.4 mg/kg) was greater than 1.5. For the same compound, the Median group response ([4]; 10.4 mg/kg) was “PD2 (if the TGD value >1.5, the mouse was considered PD2)”, the Response activity ([4]; 10.4 mg/kg) was “Int” and the “Tumor volume T/C” value ([4]; 10.4 mg/kg) was 0.56. For the same compound, the “Median RTV/hCD45 at end of study” value ([4]; 10.4 mg/kg) was 2.0, the “EFS T/C” value ([4]; 20.8 mg/kg) was greater than 1.5 and the Response activity ([4]; 20.8 mg/kg) was “Int”. The “Tumor volume T/C” value ([4]; 20.8 mg/kg) was 0.45, the “Median RTV/hCD45 at end of study” value ([4]; 20.8 mg/kg) was 0.8 and the “ALL xenografts classified as objective responses” value ([5]; 0.25MTD, three models) was “two out of three”. The “response in ALL models” value ([5]; 0.5MTD, three models) was “CR in each of three ALL models”, the “ALL xenografts with objective responses, of 3 tested” value ([5]; MTD 20.8 mg/kg) was 3 and the IC50 ([6]; read-out: Absolute IC50) was 32 nM. For the same compound, the IC50 ([6]; read-out: Relative IC50) was 20 nM, the Ymin ([6]; SMS-LHN, minimum T/C) was 25.1% and the “median Ymin, Ewing cell lines” value ([7]; median of Ewing panel) was 11.4%. For the same compound, the IC50 ([7]; read-out: relative IC50 values, Ewing sarcoma cell lines) was 58 nM, the IC50 ([8]; read-out: Absolute IC50) was 34 nM and the IC50 ([8]; read-out: Relative IC50) was 32 nM. For the same compound, the Ymin ([9]; NB-EBc1, minimum T/C) was 3.6%, the IC50 ([9]; read-out: Absolute IC50) was 50 nM and the IC50 ([9]; read-out: Relative IC50) was 49 nM. For the same compound, the “inhibition of Aurora kinase A T217D mutant” value [10] was “impervious”, the “time of return of mitotic indices to baseline levels” value [11] was 24 h and the “time of peak of mitotic indices / pharmacodynamic activity” value ([11]; 20.8 mg/kg) was 12 h. For the same compound, the “increase of mitotic indices (MPM2, pHistH3) within 6 h” value ([11]; 6 h) was “approximately twofold”, the “increase of mitotic indices (MPM2, pHistH3) at peak” value ([11]; 12 h) was “three to fivefold” and the “EFS T/C” value ([12]; 2.6 mg/kg) was 1.0. For the same compound, the EFS activity ([12]; 2.6 mg/kg) was “Low”, the “Estimate of median time to event” value ([12]; 2.6 mg/kg) was 2.6 days and the Median group response ([12]; 2.6 mg/kg) was “PD1 (if the TGD value ≤1.5, that mouse was considered PD1)”. The Response activity ([12]; 2.6 mg/kg) was “Low”, the “Median RTV/hCD45 at end of study” value ([12]; 2.6 mg/kg) was greater than 25% and the “EFS T/C” value ([12]; 5.2 mg/kg) was 9.2. For the same compound, the EFS activity ([12]; 5.2 mg/kg) was “Int”, the “Estimate of median time to event” value ([12]; 5.2 mg/kg) was 22.9 days and the Median group response ([12]; 5.2 mg/kg) was “PD2 (if the TGD value >1.5, the mouse was considered PD2)”. The Response activity ([12]; 5.2 mg/kg) was “Int”, the “Median RTV/hCD45 at end of study” value ([12]; 5.2 mg/kg) was greater than 25% and the “EFS T/C” value ([12]; 10.4 mg/kg) was 14.9. For the same compound, the EFS activity ([12]; 10.4 mg/kg) was “Int”, the “Estimate of median time to event” value ([12]; 10.4 mg/kg) was 37.2 days and the Response activity ([12]; 10.4 mg/kg) was “High”. For the same compound, the “Median RTV/hCD45 at end of study” value ([12]; 10.4 mg/kg) was greater than 25%, the “EFS T/C” value ([12]; 20.8 mg/kg) was 16.8 and the EFS activity ([12]; 20.8 mg/kg) was “Int”. The “Estimate of median time to event” value ([12]; 20.8 mg/kg) was 41.8 days, the Response activity ([12]; 20.8 mg/kg) was “High” and the “Median RTV/hCD45 at end of study” value ([12]; 20.8 mg/kg) was greater than 25%. For the same compound, the Ymin ([13]; CHLA-90, minimum T/C) was 16.3%, the IC50 ([13]; read-out: Absolute IC50) was 61 nM and the IC50 ([13]; read-out: Relative IC50) was 48 nM. The average trough concentrations [14] was “exceeded 1 μM”, the Ymin ([15]; CHLA-140, minimum T/C) was 29.4% and the IC50 ([15]; read-out: Absolute IC50) was 26 nM. The IC50 ([15]; read-out: Relative IC50) was 14 nM, the “objective responses out of 9 models in the solid tumor panel” value [16] was 5 and the IC50 ([17]; read-out: Absolute IC50) was 60 nM. It also gave an IC50 ([17]; read-out: Relative IC50) of 56 nM and a Ymin ([17]; CHLA-10, minimum T/C) of 4.7%.
